ChEMBL document CHEMBL3400028, “Evaluation of Aconitum diterpenoid alkaloids as antiproliferative agents” (2015)

Assays:
Type in all cases: functional
A549 = experiment: Antiproliferative activity against human A549 cells by sulforhodamine B assay
Outline: (§1)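 Cells in RPMI 1640 (25 mM HEPES, 2 mM L-glutamine, 10% heat-inactivated FBS, antibiotics) at 37 °C, 5% CO2. Seeded at 3–5 × 10³/well with graded concentrations, paclitaxel as assay control, for 72 h. TCA-fixed, stained with 0.04% SRB, dye dissolved in 10 mM Tris, A515 read. GI50 is the concentration halving absorbance versus untreated cells; three or more experiments.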

DU-145 = experiment: Antiproliferative activity against human DU145 cells by sulforhodamine B assay; outline: as §1
KB = experiment: Antiproliferative activity against human KB cells by sulforhodamine B assay; outline: as §1
[1] = Antiproliferative activity against multidrug-resistant P-gp expressing human KBVIN cells by sulforhodamine B assay
Outline: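 Vincristine-resistant KB subline kept in 100 nM vincristine, then grown 7–10 days without it before testing. RPMI 1640 with 10% FBS, 37 °C, 5% CO2. 3–5 × 10³ cells/well exposed 72 h to a concentration series, paclitaxel as assay control. SRB staining after TCA fixation, A515 read. GI50 is the 50% absorbance reduction versus untreated cells; three or more experiments.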

[2] = Selectivity ratio of GI50 for human KB cells to GI50 for multidrug-resistant P-gp expressing human KBVIN cells
Outline: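 Ratio of GI50 in parental KB to GI50 in P-gp-overexpressing KB-VIN. […] KB-VIN cells were grown 7–10 days without vincristine before the assay.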

GI50 (A549) [µM]	GI50 (DU-145) [µM]	GI50 (KB) [µM]	Compound	GI50 [1] [µM]	RatioGI50 [2]
10	10	10	C=C1[C@H]2C[C@H]3C4N5C[C@]6(C)CCC[C@]47[C@H]([C@H]2OC(=O)c2ccc(OC)cc2)C3(C[C@]5(O)[C@H]67)[C@@H]1O	10	10
> 20	> 20	> 20	C=C1[C@H]2C[C@H]3C4N5C[C@]6(C)CCC[C@]47[C@H]([C@H]2O)C3(C[C@]5(OC(=O)/C=C/c2ccccc2)[C@H]67)[C@@H]1O	> 20	>20
> 20	> 20	> 20	C=C1[C@H]2C[C@H]3C4N5C[C@]6(C)CCC[C@]47[C@H]([C@H]2O)C3(C[C@]5(OC(=O)c2ccccc2)[C@H]67)[C@@H]1O	> 20	>20
> 20	> 20	> 20	C=C1[C@H]2C[C@@H]3C4N5C[C@]6(C)CCC[C@@]47[C@@H]6[C@@]5(O)C[C@]3([C@@H]1OC(C)=O)[C@H]7[C@H]2O	> 20	
> 20	> 20	> 20	C=C1[C@H]2C[C@@H]3C4N5C[C@]6(C)CCC[C@@]47[C@@H]6[C@@]5(O)C[C@]3([C@@H]1OC(C)=O)[C@H]7[C@H]2OC(C)=O	> 20	
> 20	> 20	> 20	C=C1[C@H]2C[C@@H]3C4N(C(C)=O)C[C@]5(C)CCC[C@@]46[C@@H]5C(=O)C[C@]3([C@@H]1OC(C)=O)[C@H]6[C@H]2OC(C)=O (some centres not stated)	> 20	
> 20	> 20	> 20	C=C1[C@H]2C[C@@H]3C4N5C[C@]6(C)CCC[C@@]47[C@@H]6[C@@]5(OC(=O)c4ccc(OC)cc4)C[C@]3([C@@H]1O)[C@H]7[C@H]2OC(=O)c1ccc(OC)cc1	> 20	>20
10	10	10	C=C1[C@H]2C[C@@H]3C4N5C[C@]6(C)CCC[C@@]47[C@@H]6[C@@]5(OC(=O)c4ccc(OC)c(OC)c4)C[C@]3([C@@H]1O)[C@H]7[C@H]2OC(=O)c1ccc(OC)c(OC)c1	10	10
> 20	> 20	> 20	C=C1[C@H]2C[C@@H]3C4N5C[C@]6(C)CCC[C@@]47[C@@H]6[C@@]5(OC(=O)c4ccc([N+](=O)[O-])cc4)C[C@]3([C@@H]1O)[C@H]7[C@H]2O	> 20	>20
6.8	7.7	8.9	C=C1[C@H]2C[C@@H]3C4N5C[C@]6(C)CCC[C@@]47[C@@H]6[C@@]5(O)C[C@]3([C@@H]1O)[C@H]7[C@H]2OC(=O)c1cccc(C(F)(F)F)c1	6.2	1.5
10	10	10	C=C1[C@H]2C[C@@H]3C4N5C[C@]6(C)CCC[C@@]47[C@@H]6[C@@]5(O)C[C@]3([C@@H]1O)[C@H]7[C@H]2OC(=O)c1ccc(C(F)(F)F)cc1	10	10
> 20	> 20	> 20	C=C1[C@H]2C[C@@H]3C4N(C(=O)/C=C/c5ccccc5)C[C@]5(C)CCC[C@@]46[C@@H]5C(=O)C[C@]3([C@@H]1O)[C@H]6[C@H]2O (some centres not stated)	> 20	>20
> 20	> 20	> 20	C=C1[C@H]2C[C@@H]3C4N5C[C@]6(C)CCC[C@@]47[C@@H]6[C@@]5(O)C[C@]3([C@@H]1O)[C@H]7[C@H]2OC(=O)C(C)(C)C	> 20	>20

The remaining lines, values behind:

Compound	GI50 (A549) [µM]	GI50 (DU-145) [µM]	GI50 (KB) [µM]	GI50 [1] [µM]	RatioGI50 [2]
C=C1[C@H]2C[C@H]3C4N5C[C@]6(C)CCC[C@]47[C@H]([C@H]2OC(=O)c2ccccc2)C3(C[C@]5(OC(=O)c2ccccc2)[C@H]67)[C@@H]1O	10	10	10	10	10
C=C1[C@H]2C[C@H]3C4N5C[C@]6(C)CCC[C@]47[C@H]([C@H]2OC(=O)/C=C/c2ccccc2)C3(C[C@]5(O)[C@H]67)[C@@H]1O	8.4	6.5	7	6.4	1.1
C=C1[C@H]2C[C@H]3C4N5C[C@]6(C)CCC[C@]47[C@H]([C@H]2O)C3(C[C@]5(OC(=O)c2ccc(OC)cc2)[C@H]67)[C@@H]1O	> 20	> 20	> 20	> 20	>20
C=C1[C@H]2C[C@@H]3C4N5C[C@]6(C)CCC[C@@]47[C@@H]6[C@@]5(O)C[C@]3([C@@H]1OC(=O)c1ccccc1)[C@H]7[C@H]2OC(=O)c1ccccc1	8.8	7.6	5.2	6.3	0.82
C=C1[C@H]2C[C@@H]3C4N5C[C@]6(C)CCC[C@@]47[C@@H]6[C@@]5(OC(=O)c4ccc(OC)cc4)C[C@]3([C@@H]1OC(=O)c1ccc(OC)cc1)[C@H]7[C@H]2O	> 20	> 20	> 20	> 20	>20
C=C1[C@H]2C[C@@H]3C4N5C[C@]6(C)CCC[C@@]47[C@@H]6[C@@]5(O)C[C@]3([C@@H]1OC(=O)c1ccc(OC)c(OC)c1)[C@H]7[C@H]2O	> 20	> 20	> 20	> 20	>20
C=C1[C@H]2C[C@@H]3C4N5C[C@]6(C)CCC[C@@]47[C@@H]6[C@@]5(OC(=O)c4ccc(OC)c(OC)c4)C[C@]3([C@@H]1OC(=O)c1ccc(OC)c(OC)c1)[C@H]7[C@H]2O	10	10	10	10	10
C=C1[C@H]2C[C@@H]3C4N5C[C@]6(C)CCC[C@@]47[C@@H]6[C@@]5(O)C[C@]3([C@@H]1O)[C@H]7[C@H]2OC(=O)c1ccc([N+](=O)[O-])cc1	5.8	7.2	6.4	6.4	1
C=C1[C@H]2C[C@@H]3C4N5C[C@]6(C)CCC[C@@]47[C@@H]6[C@@]5(O)C[C@]3([C@@H]1OC(=O)c1ccc([N+](=O)[O-])cc1)[C@H]7[C@H]2O	> 20	> 20	> 20	> 20	>20
C=C1[C@H]2C[C@@H]3C4N5C[C@]6(C)CCC[C@@]47[C@@H]6[C@@]5(OC(=O)c4ccc([N+](=O)[O-])cc4)C[C@]3([C@@H]1OC(=O)c1ccc([N+](=O)[O-])cc1)[C@H]7[C@H]2O	> 20	> 20	> 20	> 20	>20
C=C1[C@H]2C[C@@H]3C4N5C[C@]6(C)CCC[C@@]47[C@@H]6[C@@]5(OC(=O)c4ccc([N+](=O)[O-])cc4)C[C@]3([C@@H]1OC(=O)c1ccc([N+](=O)[O-])cc1)[C@H]7[C@H]2OC(=O)c1ccc([N+](=O)[O-])cc1	> 20	> 20	> 20	> 20	>20
C=C1[C@H]2C[C@@H]3C4N5C[C@]6(C)CCC[C@@]47[C@@H]6[C@@]5(O)C[C@]3([C@@H]1OC(=O)c1cccc([N+](=O)[O-])c1)[C@H]7[C@H]2OC(=O)c1cccc([N+](=O)[O-])c1	5	5.2	5.6	5.6	0.99
C=C1[C@H]2C[C@@H]3C4N5C[C@]6(C)CCC[C@@]47[C@@H]6[C@@]5(OC(=O)c4cccc(C(F)(F)F)c4)C[C@]3([C@@H]1O)[C@H]7[C@H]2OC(=O)c1cccc(C(F)(F)F)c1	> 20	> 20	> 20	> 20	>20
C=C1[C@H]2C[C@@H]3C4N5C[C@]6(C)CCC[C@@]47[C@@H]6[C@@]5(O)C[C@]3([C@@H]1OC(=O)/C=C/c1ccccc1)[C@H]7[C@H]2O	> 20	> 20	> 20	> 20	>20
C=C1[C@H]2C[C@@H]3C4N5C[C@]6(C)CCC[C@@]47[C@@H]6[C@@]5(O)C[C@]3([C@@H]1O)[C@H]7[C@H]2OC(=O)c1cccnc1	> 20	> 20	> 20	> 20	>20
C=C1[C@H]2C[C@H]3C4N5C[C@]6(C)CCC[C@]47[C@H]([C@H]2OC(=O)c2ccc(OC)c(OC)c2)C3(C[C@]5(O)[C@H]67)[C@@H]1O	10	10	10	10	10
